Test results taken from ChEMBL document CHEMBL1800036, “A novel HDAC inhibitor with a hydroxy-pyrimidine scaffold” (Bioorg Med Chem Lett, 2011).

Tests used:
Histone deacetylase 1 = Histone deacetylase 1 (Homo sapiens, UniProt Q13547); test: Inhibition of recombinant HDAC1 assessed as inhibition of fluorogenic aminocoumarin release from substrate by trypsin-coupled biochemical assay
How it was run: (§1)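 Trypsin-coupled fluorogenic assay. Substrate is an acetylated lysine tripeptide amide-linked to aminocoumarin (AMC). HDAC deacetylation allows trypsin to release AMC, and the fluorescence increase is read. Compound was tested at various concentrations and normalized to a DMSO control. IC50 was derived by non-linear regression fit.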

Histone deacetylase 2 = Histone deacetylase 2 (Homo sapiens, UniProt Q92769); test: Inhibition of recombinant HDAC2 assessed as inhibition of fluorogenic aminocoumarin release from substrate by trypsin-coupled biochemical assay
Histone deacetylase 3 = Histone deacetylase 3 (Homo sapiens, UniProt O15379); test: Inhibition of recombinant HDAC3 assessed as inhibition of fluorogenic aminocoumarin release from substrate by trypsin-coupled biochemical assay; how it was run: as §1
Histone deacetylase 4 = Histone deacetylase 4 (Homo sapiens, UniProt P56524); test: Inhibition of recombinant HDAC4 assessed as inhibition of fluorogenic aminocoumarin release from substrate by trypsin-coupled biochemical assay; how it was run: as §1
Histone deacetylase 5 = Histone deacetylase 5 (Homo sapiens, UniProt Q9UQL6); test: Inhibition of recombinant HDAC5 assessed as inhibition of fluorogenic aminocoumarin release from substrate by trypsin-coupled biochemical assay; how it was run: as §1
[1] = biological target: T1, Protein deacetylase HDAC6 (Homo sapiens, UniProt Q9UBN7); test: Inhibition of recombinant HDAC6 assessed as inhibition of fluorogenic aminocoumarin release from substrate by trypsin-coupled biochemical assay; how it was run: as §1
T1 sequence (Q9UBN7 whole entry): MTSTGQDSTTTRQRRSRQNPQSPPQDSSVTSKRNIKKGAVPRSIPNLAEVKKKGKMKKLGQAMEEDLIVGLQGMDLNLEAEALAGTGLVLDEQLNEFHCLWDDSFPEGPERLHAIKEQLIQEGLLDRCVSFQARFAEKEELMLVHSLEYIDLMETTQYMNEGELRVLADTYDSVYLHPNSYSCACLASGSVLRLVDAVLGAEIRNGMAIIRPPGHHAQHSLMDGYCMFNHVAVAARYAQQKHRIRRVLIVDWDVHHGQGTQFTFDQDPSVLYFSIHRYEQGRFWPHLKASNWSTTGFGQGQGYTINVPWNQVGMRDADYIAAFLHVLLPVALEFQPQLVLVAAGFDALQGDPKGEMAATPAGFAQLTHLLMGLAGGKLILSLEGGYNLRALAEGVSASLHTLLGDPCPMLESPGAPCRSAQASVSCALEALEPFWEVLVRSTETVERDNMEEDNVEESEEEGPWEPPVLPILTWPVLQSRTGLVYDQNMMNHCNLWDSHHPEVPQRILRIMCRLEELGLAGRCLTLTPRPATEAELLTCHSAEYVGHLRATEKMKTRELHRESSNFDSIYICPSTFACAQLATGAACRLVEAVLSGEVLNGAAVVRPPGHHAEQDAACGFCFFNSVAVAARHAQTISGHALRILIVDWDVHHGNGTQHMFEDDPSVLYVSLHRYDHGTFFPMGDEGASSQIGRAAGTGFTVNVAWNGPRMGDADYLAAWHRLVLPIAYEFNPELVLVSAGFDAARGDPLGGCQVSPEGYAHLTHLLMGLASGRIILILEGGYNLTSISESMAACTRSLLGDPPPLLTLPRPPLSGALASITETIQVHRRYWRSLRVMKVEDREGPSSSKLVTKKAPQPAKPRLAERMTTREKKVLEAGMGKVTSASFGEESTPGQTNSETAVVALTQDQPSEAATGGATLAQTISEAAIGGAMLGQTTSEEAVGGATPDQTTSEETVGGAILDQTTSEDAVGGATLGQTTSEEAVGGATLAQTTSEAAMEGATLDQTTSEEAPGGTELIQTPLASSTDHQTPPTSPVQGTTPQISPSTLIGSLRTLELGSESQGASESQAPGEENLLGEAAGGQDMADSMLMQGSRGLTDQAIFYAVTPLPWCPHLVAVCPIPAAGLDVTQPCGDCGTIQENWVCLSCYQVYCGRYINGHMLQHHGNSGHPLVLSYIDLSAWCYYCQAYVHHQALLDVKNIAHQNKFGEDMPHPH

Histone deacetylase 7 = biological target: T2, Histone deacetylase 7 (Homo sapiens, UniProt Q8WUI4); test: Inhibition of recombinant HDAC7 assessed as inhibition of fluorogenic aminocoumarin release from substrate by trypsin-coupled biochemical assay
T2 sequence (Q8WUI4 whole entry): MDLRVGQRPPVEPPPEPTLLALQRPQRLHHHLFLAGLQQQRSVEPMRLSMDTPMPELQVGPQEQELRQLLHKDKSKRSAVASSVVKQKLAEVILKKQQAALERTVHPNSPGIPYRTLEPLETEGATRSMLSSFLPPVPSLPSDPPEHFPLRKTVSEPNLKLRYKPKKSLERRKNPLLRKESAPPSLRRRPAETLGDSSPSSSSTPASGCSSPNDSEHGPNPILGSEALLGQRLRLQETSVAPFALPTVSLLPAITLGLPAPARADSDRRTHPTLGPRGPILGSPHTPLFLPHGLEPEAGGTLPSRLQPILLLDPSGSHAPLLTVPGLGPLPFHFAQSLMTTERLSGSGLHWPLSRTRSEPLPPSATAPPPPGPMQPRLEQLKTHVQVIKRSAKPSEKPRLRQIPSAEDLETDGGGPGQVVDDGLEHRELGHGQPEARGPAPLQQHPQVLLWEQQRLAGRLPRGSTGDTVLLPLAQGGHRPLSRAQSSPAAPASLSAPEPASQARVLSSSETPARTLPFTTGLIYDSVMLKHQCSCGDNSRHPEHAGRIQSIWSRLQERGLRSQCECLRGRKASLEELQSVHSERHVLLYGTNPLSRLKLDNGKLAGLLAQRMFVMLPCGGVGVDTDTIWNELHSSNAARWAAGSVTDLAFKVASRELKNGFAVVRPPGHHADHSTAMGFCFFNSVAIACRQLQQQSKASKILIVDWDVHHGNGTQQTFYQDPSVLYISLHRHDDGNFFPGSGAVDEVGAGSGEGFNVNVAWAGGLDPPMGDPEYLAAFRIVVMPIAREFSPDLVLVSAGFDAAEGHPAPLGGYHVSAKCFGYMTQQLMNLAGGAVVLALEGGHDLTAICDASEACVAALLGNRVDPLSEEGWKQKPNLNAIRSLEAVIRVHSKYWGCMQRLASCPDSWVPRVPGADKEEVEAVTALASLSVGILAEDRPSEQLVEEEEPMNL

Histone deacetylase 8 = biological target: T3, Histone deacetylase 8 (Homo sapiens, UniProt Q9BY41); test: Inhibition of recombinant HDAC8 assessed as inhibition of fluorogenic aminocoumarin release from substrate by trypsin-coupled biochemical assay; how it was run: as §1
T3 sequence (Q9BY41 whole entry): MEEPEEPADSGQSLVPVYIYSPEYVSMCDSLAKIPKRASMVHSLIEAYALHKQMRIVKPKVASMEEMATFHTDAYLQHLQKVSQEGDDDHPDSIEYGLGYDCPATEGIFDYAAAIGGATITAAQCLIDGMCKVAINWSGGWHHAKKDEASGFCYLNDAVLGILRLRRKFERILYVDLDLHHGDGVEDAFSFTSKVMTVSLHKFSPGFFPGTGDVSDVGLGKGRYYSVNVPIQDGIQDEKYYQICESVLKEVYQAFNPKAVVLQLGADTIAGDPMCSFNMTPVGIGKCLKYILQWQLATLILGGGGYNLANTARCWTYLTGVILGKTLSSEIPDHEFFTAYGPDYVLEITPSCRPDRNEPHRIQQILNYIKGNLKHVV

Histone deacetylase 9 = Histone deacetylase 9 (Homo sapiens, UniProt Q9UKV0); test: Inhibition of recombinant HDAC9 assessed as inhibition of fluorogenic aminocoumarin release from substrate by trypsin-coupled biochemical assay; how it was run: as §1
Chain of Histone deacetylase 9 (Q9UKV0 whole entry): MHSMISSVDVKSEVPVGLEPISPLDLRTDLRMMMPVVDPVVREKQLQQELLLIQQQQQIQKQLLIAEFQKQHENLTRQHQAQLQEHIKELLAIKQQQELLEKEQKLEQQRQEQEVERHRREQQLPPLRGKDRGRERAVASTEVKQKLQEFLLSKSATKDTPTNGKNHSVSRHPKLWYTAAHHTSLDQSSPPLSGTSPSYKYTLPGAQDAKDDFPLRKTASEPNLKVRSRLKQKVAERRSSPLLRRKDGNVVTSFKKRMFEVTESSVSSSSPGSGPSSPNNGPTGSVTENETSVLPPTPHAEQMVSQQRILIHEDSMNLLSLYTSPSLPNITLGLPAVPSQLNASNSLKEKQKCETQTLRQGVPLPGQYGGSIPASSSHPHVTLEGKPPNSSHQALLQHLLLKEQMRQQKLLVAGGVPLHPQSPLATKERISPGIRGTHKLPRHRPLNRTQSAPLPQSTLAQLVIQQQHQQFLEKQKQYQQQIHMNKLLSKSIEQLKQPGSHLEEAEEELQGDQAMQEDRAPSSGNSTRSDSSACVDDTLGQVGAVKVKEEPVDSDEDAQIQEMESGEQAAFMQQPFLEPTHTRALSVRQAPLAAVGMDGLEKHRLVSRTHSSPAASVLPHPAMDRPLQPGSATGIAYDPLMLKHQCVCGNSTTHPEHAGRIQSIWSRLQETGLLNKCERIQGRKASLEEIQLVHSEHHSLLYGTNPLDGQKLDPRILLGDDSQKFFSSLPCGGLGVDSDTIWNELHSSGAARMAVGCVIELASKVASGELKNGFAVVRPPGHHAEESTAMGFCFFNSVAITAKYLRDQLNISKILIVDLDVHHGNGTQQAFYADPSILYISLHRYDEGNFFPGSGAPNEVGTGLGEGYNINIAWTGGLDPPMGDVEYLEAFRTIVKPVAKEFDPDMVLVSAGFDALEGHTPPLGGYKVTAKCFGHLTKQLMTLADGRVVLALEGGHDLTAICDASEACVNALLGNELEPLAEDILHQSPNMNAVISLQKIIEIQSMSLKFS

Chain of Histone deacetylase 1 (Q13547 whole entry): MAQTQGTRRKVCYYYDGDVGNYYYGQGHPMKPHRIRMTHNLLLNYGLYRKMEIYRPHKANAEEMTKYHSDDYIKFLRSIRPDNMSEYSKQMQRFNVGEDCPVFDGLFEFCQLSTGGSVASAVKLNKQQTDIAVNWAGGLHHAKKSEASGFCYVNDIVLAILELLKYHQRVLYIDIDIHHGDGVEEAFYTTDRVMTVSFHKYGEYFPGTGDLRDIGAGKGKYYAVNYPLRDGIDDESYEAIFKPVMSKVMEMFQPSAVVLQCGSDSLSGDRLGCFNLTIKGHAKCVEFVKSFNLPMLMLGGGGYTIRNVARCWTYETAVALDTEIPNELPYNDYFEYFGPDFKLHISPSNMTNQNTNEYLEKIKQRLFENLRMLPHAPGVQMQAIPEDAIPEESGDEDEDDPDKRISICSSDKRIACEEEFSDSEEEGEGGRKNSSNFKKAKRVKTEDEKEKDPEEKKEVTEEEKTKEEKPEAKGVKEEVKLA
Chain of Histone deacetylase 2 (Q92769 whole entry): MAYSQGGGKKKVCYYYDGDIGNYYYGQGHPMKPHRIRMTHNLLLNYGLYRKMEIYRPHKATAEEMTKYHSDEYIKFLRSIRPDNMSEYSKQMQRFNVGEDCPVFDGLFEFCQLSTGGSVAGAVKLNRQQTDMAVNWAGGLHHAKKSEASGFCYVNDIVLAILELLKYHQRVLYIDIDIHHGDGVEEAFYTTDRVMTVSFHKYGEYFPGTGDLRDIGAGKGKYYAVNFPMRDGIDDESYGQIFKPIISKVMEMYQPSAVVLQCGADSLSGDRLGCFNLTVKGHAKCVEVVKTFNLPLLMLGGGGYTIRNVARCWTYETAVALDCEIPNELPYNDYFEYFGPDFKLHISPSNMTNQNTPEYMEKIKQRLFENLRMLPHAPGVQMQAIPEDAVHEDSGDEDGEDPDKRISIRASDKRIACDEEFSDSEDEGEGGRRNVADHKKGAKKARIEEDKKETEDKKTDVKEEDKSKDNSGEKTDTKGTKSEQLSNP
Chain of Histone deacetylase 3 (O15379 whole entry): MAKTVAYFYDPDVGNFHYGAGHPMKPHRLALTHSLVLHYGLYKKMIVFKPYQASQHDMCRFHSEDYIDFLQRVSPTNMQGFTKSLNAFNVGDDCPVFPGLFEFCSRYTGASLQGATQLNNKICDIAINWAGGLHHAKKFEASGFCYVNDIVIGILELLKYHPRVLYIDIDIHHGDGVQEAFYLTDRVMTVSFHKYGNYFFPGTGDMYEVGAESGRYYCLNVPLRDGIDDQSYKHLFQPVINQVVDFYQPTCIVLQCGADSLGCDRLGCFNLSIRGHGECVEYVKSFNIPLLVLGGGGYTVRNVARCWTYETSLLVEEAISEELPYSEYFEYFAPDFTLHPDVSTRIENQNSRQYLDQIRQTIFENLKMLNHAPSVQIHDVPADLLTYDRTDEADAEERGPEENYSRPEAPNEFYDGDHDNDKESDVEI
Chain of Histone deacetylase 5 (Q9UQL6 whole entry): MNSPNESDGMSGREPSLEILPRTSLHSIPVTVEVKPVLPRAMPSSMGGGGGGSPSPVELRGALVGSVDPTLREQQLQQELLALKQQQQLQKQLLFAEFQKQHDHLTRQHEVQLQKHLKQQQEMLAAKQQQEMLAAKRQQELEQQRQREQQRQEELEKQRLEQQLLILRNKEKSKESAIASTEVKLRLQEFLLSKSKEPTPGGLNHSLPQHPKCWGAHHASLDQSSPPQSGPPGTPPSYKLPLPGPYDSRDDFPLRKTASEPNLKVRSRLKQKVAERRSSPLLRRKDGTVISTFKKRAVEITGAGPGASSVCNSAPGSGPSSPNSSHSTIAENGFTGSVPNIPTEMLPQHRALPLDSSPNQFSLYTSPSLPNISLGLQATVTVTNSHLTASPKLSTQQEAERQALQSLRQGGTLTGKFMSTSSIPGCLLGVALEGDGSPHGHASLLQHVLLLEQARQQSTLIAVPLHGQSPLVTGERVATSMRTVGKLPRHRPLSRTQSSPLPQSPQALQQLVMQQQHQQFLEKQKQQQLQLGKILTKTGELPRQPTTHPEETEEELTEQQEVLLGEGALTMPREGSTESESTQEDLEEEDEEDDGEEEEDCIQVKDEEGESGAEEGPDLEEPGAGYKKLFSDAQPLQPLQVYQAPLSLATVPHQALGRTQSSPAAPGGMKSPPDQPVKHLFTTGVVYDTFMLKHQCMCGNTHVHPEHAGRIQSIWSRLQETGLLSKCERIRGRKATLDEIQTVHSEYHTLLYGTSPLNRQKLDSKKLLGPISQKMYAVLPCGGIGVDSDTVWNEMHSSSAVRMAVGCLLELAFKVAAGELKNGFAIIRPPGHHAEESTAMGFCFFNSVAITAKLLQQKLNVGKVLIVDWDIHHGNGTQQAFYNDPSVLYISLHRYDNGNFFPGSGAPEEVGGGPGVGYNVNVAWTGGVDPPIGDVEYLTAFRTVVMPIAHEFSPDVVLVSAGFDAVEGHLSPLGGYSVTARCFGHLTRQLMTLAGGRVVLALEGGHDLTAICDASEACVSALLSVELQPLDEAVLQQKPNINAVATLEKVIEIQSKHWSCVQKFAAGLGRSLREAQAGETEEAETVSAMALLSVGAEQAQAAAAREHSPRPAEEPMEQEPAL
Chain of Histone deacetylase 4 (P56524 whole entry): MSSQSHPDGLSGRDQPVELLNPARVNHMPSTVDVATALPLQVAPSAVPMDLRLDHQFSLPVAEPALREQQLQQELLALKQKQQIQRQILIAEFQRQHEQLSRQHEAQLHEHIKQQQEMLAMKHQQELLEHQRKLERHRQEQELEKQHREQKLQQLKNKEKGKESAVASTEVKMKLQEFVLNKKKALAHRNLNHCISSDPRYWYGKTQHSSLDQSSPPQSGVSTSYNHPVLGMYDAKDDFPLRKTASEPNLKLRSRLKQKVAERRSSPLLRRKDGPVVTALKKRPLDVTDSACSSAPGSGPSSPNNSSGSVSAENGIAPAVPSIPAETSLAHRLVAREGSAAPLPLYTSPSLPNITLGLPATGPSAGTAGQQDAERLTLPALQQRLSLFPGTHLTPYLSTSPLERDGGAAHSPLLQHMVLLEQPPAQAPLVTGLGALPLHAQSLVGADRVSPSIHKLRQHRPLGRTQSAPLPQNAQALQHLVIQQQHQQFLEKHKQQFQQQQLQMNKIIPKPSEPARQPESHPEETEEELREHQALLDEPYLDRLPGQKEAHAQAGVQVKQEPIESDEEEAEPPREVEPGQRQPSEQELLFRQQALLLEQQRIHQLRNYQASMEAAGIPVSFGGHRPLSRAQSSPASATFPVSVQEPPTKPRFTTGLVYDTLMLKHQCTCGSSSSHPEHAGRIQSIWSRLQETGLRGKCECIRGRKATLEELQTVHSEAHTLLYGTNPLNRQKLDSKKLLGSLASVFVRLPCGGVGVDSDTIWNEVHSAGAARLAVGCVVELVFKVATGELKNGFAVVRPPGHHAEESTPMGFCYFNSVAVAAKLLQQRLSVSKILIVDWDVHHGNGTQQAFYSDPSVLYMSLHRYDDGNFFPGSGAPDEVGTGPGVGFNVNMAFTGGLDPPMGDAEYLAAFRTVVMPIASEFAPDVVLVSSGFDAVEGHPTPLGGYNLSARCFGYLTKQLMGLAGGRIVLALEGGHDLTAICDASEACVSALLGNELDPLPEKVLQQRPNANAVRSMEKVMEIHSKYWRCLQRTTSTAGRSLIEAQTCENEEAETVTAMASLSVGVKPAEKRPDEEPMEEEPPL

Row | Compound | IC50 (Histone deacetylase 1) [µM] | IC50 (Histone deacetylase 2) [µM] | IC50 (Histone deacetylase 3) [µM] | IC50 (Histone deacetylase 4) [µM] | IC50 (Histone deacetylase 5) [µM] | IC50 [1] [µM] | IC50 (Histone deacetylase 7) [µM] | IC50 (Histone deacetylase 8) [µM] | IC50 (Histone deacetylase 9) [µM]
1 | CC(=O)N(C)c1ccc(C(=O)CSc2nc(C)cc(O)n2)cc1 | > 100 | > 100 | > 100 | > 100 | > 100 | > 100 | > 100 | > 100 | > 100
2 | CC(=O)Nc1ccc(C(=O)CSc2nc(C)cc(C)n2)cc1 | > 100 | > 100 | > 100 | > 100 | > 100 | > 100 | > 100 | > 100 | > 100
3 | Cc1cc(=O)[nH]c(SCC(=O)NCCCCCCc2ccccc2)n1 | > 100 | > 100 | > 100 | > 100 | > 100 | > 100 | > 100 | > 100 | > 100
4 | Cc1cc(O)nc(SCC(=O)NCCc2ccccc2)n1 | > 100 | > 100 | > 100 | > 100 | > 100 | > 100 | > 100 | > 100 | > 100
5 | Cc1cc(O)nc(SCC(=O)C(C)(C)C)n1 | > 100 | > 100 | > 100 | > 100 | > 100 | > 100 | > 100 | > 100 | > 100
6 | Cc1cc(O)nc(SCC(=O)c2ccccc2)n1 | > 100 | > 100 | > 100 | > 100 | > 100 | > 100 | 13.7 | > 100 | > 100
7 | COC(=O)CSc1nc(C)cc(=O)[nH]1 | > 100 | > 100 | > 100 | > 100 | > 100 | > 100 | > 100 | > 100 | > 100
8 | Cc1cc(O)nc(SCC(=O)c2ccc(Cl)cc2)n1 | 82.3 | 67 | 86.4 | > 100 | > 100 | 12.9 | > 100 | > 100 | > 100
9 | Cc1cc(=O)[nH]c(SCC(=O)c2ccc(O)cc2)n1 | > 100 | > 100 | > 100 | > 100 | > 100 | 40.1 | > 100 | > 100 | > 100
10 | CC(=O)Nc1ccc(C(=O)COc2cc(C)cc(=O)[nH]2)cc1 | > 100 | > 100 | > 100 | > 100 | > 100 | > 100 | > 100 | > 100 | > 100

Second part, the compound after the results:

Row | IC50 (Histone deacetylase 1) [µM] | IC50 (Histone deacetylase 2) [µM] | IC50 (Histone deacetylase 3) [µM] | IC50 (Histone deacetylase 4) [µM] | IC50 (Histone deacetylase 5) [µM] | IC50 [1] [µM] | IC50 (Histone deacetylase 7) [µM] | IC50 (Histone deacetylase 8) [µM] | IC50 (Histone deacetylase 9) [µM] | Compound
11 | > 100 | > 100 | > 100 | > 100 | 94.3 | > 100 | > 100 | > 100 | > 100 | Cc1cc(=O)[nH]c(SCC(=O)c2ccc(C(C)(C)C)cc2)n1
12 | > 100 | > 100 | > 100 | > 100 | > 100 | > 100 | > 100 | > 100 | > 100 | CC(=O)CSc1nc(C)cc(=O)[nH]1
13 | > 100 | > 100 | > 100 | > 100 | > 100 | > 100 | > 100 | > 100 | > 100 | COc1cc(C)nc(SCC(=O)c2ccc(NC(C)=O)cc2)n1
14 | > 100 | > 100 | > 100 | > 100 | > 100 | > 100 | > 100 | > 100 | > 100 | CC(=O)Nc1ccc(C(=O)CSc2cccc(O)c2)cc1
15 | > 100 | > 100 | > 100 | > 100 | > 100 | > 100 | > 100 | > 100 | > 100 | CC(=O)Nc1ccc(C(O)CSc2nc(C)cc(O)n2)cc1 (stereo not given)
16 | > 100 | > 100 | > 100 | > 100 | > 100 | > 100 | > 100 | > 100 | > 100 | CC(=O)Nc1ccc(C(=O)CSc2nccc(C)n2)cc1
17 | > 100 | > 100 | > 100 | > 100 | > 100 | 16.7 | > 100 | > 100 | > 100 | Cc1cc(O)nc(SCC(=O)c2ccc(O)c(O)c2)n1
18 | > 100 | > 100 | > 100 | > 100 | > 100 | > 100 | > 100 | > 100 | > 100 | Cc1cc(=O)[nH]c(SCC(=O)NCCCCc2ccccc2)n1
19 | > 100 | > 100 | > 100 | 54.2 | 16.7 | 88 | – | > 100 | 11.7 | CC(=O)Nc1ccc(C(=O)COc2nc(C)cc(O)n2)cc1
